Assay results from ChEMBL document CHEMBL1157063, “Gymnochromes E and F, cytotoxic phenanthroperylenequinones from a deep-water crinoid, Holopus rangii” (J Nat Prod, 2010).
Values after ≈ are worked out from the molar mass of the structure shown. Active and inactive are the calls of the source. No cut-off for these calls is given here.

How the values were obtained:
Pseudomonas aeruginosa = experiment: Antibacterial activity against Pseudomonas aeruginosa after 18 hrs by microdilution broth method; assay type: functional, organism-based
Outline: (§1)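 Reference strains: S. aureus ATCC 29213, methicillin-resistant S. aureus ATCC 700787, P. aeruginosa ATCC 27853 and C. albicans ATCC 44506. Method as previously described elsewhere.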

Staphylococcus aureus [1] = experiment: Antibacterial activity against methicillin-resistant Staphylococcus aureus after 18 hrs by microdilution broth method; assay type: functional; outline: as §1
PANC-1 [2] = experiment: Cytotoxicity against human PANC1 cells at 5.2 uM after 48 hrs by MTT assay; assay type: functional, cell-based
NCI/ADR-RES [3] = experiment: Cytotoxicity against human NCI/ADR-RES cells after 48 hrs by MTT assay; assay type: functional, cell-based
Outline: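 NCI/ADR-RES (formerly MCF-7/ADR) is a multidrug-resistant human ovarian carcinoma line from the NCI-Frederick tumor/cell line repository. It was scored for inhibition of proliferation using a previously described protocol. Each sample was run at least three times to derive the final IC50.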

Candida albicans = experiment: Antifungal activity against Candida albicans after 18 hrs by microdilution broth method; assay type: functional, organism-based; outline: as §1
DLD-1 [4] = experiment: Cytotoxicity against human DLD1 cells at 5.2 uM after 48 hrs by MTT assay; assay type: functional, cell-based
DLD-1 [5] = experiment: Cytotoxicity against human DLD1 cells at 6.4 uM after 48 hrs by MTT assay; assay type: functional, cell-based
NCI/ADR-RES [6] = experiment: Cytotoxicity against human NCI/ADR-RES cells at 5.2 uM after 48 hrs by MTT assay; assay type: functional, cell-based
PANC-1 [7] = experiment: Cytotoxicity against human PANC1 cells at 6.4 uM after 48 hrs by MTT assay; assay type: functional, cell-based
Histone deacetylase 1 = Histone deacetylase 1 (Homo sapiens, UniProt Q13547); experiment: Inhibition of human HDAC1 assessed as [3H]acetate release after 90 mins by scintillation counting
Sequence of Histone deacetylase 1 (Q13547 whole entry): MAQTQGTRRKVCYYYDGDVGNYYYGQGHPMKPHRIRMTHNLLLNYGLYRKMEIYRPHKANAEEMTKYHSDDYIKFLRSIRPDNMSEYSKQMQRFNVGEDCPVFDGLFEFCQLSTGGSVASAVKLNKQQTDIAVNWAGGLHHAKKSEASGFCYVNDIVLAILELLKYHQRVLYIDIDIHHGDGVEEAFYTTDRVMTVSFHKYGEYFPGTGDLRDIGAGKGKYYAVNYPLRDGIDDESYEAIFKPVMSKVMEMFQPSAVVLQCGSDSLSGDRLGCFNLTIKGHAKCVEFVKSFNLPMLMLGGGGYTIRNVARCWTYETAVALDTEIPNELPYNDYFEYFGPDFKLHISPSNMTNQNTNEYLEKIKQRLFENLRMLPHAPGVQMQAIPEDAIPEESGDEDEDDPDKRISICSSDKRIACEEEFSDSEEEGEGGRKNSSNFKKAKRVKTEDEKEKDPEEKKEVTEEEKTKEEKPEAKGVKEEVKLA

[8] = molecular target: Induced myeloid leukemia cell differentiation protein Mcl-1 (Homo sapiens, UniProt Q07820); experiment: Inhibition of MCL1 binding to Bak by FRET assay
Sequence of Induced myeloid leukemia cell differentiation protein Mcl-1 (Q07820 whole entry): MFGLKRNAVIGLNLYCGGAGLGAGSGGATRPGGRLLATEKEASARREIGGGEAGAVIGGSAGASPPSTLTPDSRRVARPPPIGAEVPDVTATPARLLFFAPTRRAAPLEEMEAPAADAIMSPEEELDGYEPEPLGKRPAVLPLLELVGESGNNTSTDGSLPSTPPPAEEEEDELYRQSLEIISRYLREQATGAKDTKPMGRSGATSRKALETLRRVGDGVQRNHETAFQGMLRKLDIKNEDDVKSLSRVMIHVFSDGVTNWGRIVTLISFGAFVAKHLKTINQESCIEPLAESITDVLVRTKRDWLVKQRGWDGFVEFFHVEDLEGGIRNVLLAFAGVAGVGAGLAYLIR

Staphylococcus aureus [9] = experiment: Antibacterial activity against Staphylococcus aureus after 18 hrs by microdilution broth method; assay type: functional; outline: as §1

Row | Structure (SMILES) | Activity (Pseudomonas aeruginosa) | Activity (Staphylococcus aureus [1]) | Activity (PANC-1 [2]) | Activity (NCI/ADR-RES [3]) | Activity (Candida albicans) | Activity (DLD-1 [4]) | Activity (DLD-1 [5]) | Activity (NCI/ADR-RES [6]) | Activity (PANC-1 [7]) | Activity (Histone deacetylase 1) | Activity [8] | Activity (Staphylococcus aureus [9]) | MIC (Staphylococcus aureus [1]) [µg/mL] | IC50 [8] [µM] | MIC (Staphylococcus aureus [9]) [µg/mL] | IC50 (NCI/ADR-RES [3]) [µM] | IC50 (Histone deacetylase 1) [µM]
1 | O=C(O)c1cc(O)c2c(c1)C(=O)c1cc(O)cc(O)c1C2=O | inactive | inactive | inactive | inactive | inactive | inactive | inactive | inactive | inactive | inactive | inactive | inactive | – | – | – | – | –
2 | CCC[C@@H](O)Cc1c(Br)c(O)c2c(=O)c3c(O)c(Br)c(O)c4c5c(O)c(Br)c(O)c6c(=O)c7c(O)c(Br)c(C[C@H](O)CCC)c8c1c2c(c34)c(c65)c78 [GYMNOCHROME F] | inactive | – | inactive | – | inactive | inactive | – | inactive | – | – | – | – | 12.5 (≈ 13 µM) | 3.3 | 12.5 (≈ 13 µM) | – | –
3 | CCC[C@@H](O)Cc1c(Br)c(O)c2c(=O)c3c(O)cc(O)c4c5c(O)cc(O)c6c(=O)c7c(O)c(Br)c(C[C@H](C)O)c8c1c2c(c34)c(c65)c78 [GYMNOCHROME E] | inactive | – | – | – | inactive | – | inactive | – | inactive | – | – | – | 25 (≈ 32.1 µM) | – | 25 (≈ 32.1 µM) | 3.5 | 10.9
4 | O=C(O)c1cc(O)c2c(c1)C(=O)c1cc(O)c(Br)c(O)c1C2=O | inactive | inactive | inactive | inactive | inactive | inactive | inactive | inactive | inactive | inactive | inactive | inactive | – | – | – | – | –
